The full list was thinned out, with hits kept by preference.
T cruzi growth-1: T. cruzi intracellular proliferation inhibitors, primary screen, cell-based, beta-gal Tulahuen parasites, NIH3T3 host, luminescence. T. cruzi beta-gal in NIH3T3, GalScreen luminescence, 90 h. inhibition, % at 8.34 µM. 77,000 compounds, 5.9% hits. AID 624255, 2012;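 active = mean inhibition above about 93%, with at least 55% of replicates each passing it, limit read from the data, passing the limit was not always enough; inconclusive = only one of those two conditions holds; inactive = neither condition holds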
IDH1 R132H inh: inhibitors of IDH1 R132H reductase, primary screen, biochemical, plate reader, single point; Isocitrate dehydrogenase [NADP] cytoplasmic (Homo sapiens), O75874; diaphorase/resazurin fluorescence, 60 min; inhibition, % at 10 µM; 70,000 compounds, 0.18% hits; in the data active = inhibition above about 34%; inconclusive = no clear call, values can overlap the other calls; inactive = below about 11%;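 note: 0% = DMSO and 100% = no enzyme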
Target sequence (O75874 whole entry R132H): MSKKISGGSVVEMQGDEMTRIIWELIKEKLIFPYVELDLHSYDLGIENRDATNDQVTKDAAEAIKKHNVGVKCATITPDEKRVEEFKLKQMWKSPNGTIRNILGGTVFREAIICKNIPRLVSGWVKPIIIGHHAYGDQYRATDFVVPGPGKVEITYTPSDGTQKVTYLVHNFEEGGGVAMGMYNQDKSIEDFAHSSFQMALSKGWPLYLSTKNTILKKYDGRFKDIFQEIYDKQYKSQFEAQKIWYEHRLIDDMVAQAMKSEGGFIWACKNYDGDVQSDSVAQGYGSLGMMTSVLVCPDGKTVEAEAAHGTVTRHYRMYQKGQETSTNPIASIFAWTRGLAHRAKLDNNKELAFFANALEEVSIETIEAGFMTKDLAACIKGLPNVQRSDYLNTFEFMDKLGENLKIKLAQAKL
KDM4C inh: inhibitors of GASC-1 (KDM4C) histone demethylase, primary screen, biochemical, single concentration HTS; Lysine-specific demethylase 4C (Homo sapiens), Q9H3R0; GST-KDM4C 2-372, H3K9me3 peptide, LANCE TR-FRET; inhibition, % at 12.5 µM; 96,000 compounds, 0.15% hits;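 active = mean replicate inhibition above about 25%, with at least 55% of replicates also reaching it, limit read from the data, passing the limit was not always enough; inconclusive = only one of those two conditions met; inactive = neither condition met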
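Assay system: GST-GASC-1 enzyme fragment 2-372 | Amount: 10 nM enzyme | Medium: HEPES buffer, pH 7.5, plus ascorbate | Reagent: H3K9me3 peptide substrate, Fe(II), 2-oxoglutarate | Doses: Single-point compound screen | Incubation: 30 min demethylation and 1 h detection at room temperature | Measured by: LANCE TR-FRET, excitation 340 nm, emissions 618 and 671 nm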
T cruzi growth-2: T. cruzi intracellular proliferation inhibitors, confirmation, cell-based, NIH3T3 host, beta-gal parasite, luminescence, cherry-pick; 5,600 compounds, 72% hits; T. cruzi beta-gal in NIH3T3, GalScreen luminescence, 90 h; shares compounds with T cruzi growth-1; inhibition, % at 8.35 µM;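 active = mean replicate inhibition above about 95% and at least 55% of replicates individually reaching it, limit read from the data; inconclusive = only one of the two criteria is met; inactive = neither criterion is met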
T cruzi growth-3: inhibitors of intracellular T. cruzi replication, confirmation, NIH3T3 host cells, beta-gal parasites, cherry-pick, set 2; T. cruzi beta-gal in NIH3T3, GalScreen luminescence, 90 h; 5,600 compounds, 21% hits; shares compounds with T cruzi growth-1; inhibition, % at 2.09 µM; AID 651740, 2012;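 active = mean inhibition above about 95%, with at least 55% of replicates also reaching it, limit read from the data; inconclusive = meets just one of the two conditions; inactive = meets neither condition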;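 note: plate controls were neutral control median for no effect and positive control median for full effect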
3T3 cytotox: cytotoxicity in mouse NIH/3T3 fibroblasts, confirmation, cytotoxicity control for T. cruzi proliferation inhibitor project, cell-based, cherry-pick, single point | shares compounds with T cruzi growth-1 | NIH/3T3 viability, CellTiter-Glo ATP luminescence, 90 h | cytotoxicity (signal decrease), % at 8.35 µM | 5,600 compounds, 14% hits | AID 651742, 2012;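 active = mean signal decrease across replicates above about 35% based on untreated-well scatter, with enough replicates individually passing, limit read from the data; inconclusive = no rule stated though some were filed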;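 note: 0% = median of neutral control wells and 100% = median of positive control wells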
3T3 cytotox 2: NIH/3T3 fibroblast cytotoxicity, confirmation, cytotoxicity control, cell-based, cherry-pick, single point, set 2; shares compounds with T cruzi growth-1; NIH/3T3 viability, CellTiter-Glo ATP luminescence, 90 h; inhibition, % at 24.9 µM; 5,600 compounds, 56% hits; AID 651744, 2012;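 active = mean loss of cell viability signal at or above a set limit, and enough replicates individually reaching it; inconclusive = meets only the mean limit or only the replicate share; inactive = meets neither condition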;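 note: 0% = median of neutral control wells and 100% = median of positive control wells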
The depositor's hits bear a star; ? = inconclusive; nt = no result given.

SMILES	T cruzi growth-1	IDH1 R132H inh	KDM4C inh	T cruzi growth-2	T cruzi growth-3	3T3 cytotox	3T3 cytotox 2
C[C@@H]1CCCCO[C@@H](CN(C)S(=O)(=O)c2ccc(Cl)cc2)[C@H](C)CN([C@H](C)CO)C(=O)c2cc(NS(=O)(=O)c3ccc(Cl)cc3)ccc2O1	62	nt	0	nt	nt	nt	nt
CN(C)C(=O)c1cccc(-c2ccc([C@@H]3[C@H](CO)N4CCCCN(C(=O)C5CCCC5)C[C@@H]34)cc2)c1	64	nt	nt	nt	nt	nt	nt
C[C@@H]1CCCCO[C@@H](CN(C)CC2CCCCC2)[C@@H](C)CN([C@@H](C)CO)C(=O)c2cc(NC(=O)Nc3ccc4c(c3)OCO4)ccc2O1	92	nt	16	nt	nt	nt	nt
O=C(C1CC1)N1CCCCN2[C@@H](CO)[C@H](c3ccc(C#CC4CC4)cc3)[C@@H]2C1	103*	nt	nt	84	43	24	52*
Cc1ccccc1S(=O)(=O)N1[C@@H](C#N)[C@@H](c2ccc(-c3ccccc3)cc2)[C@@H]1CO	102*	nt	-2	101*	103*	50*	73*
Cc1c(NC(=O)COc2ccc(I)cc2)cccc1C(=O)O	nt	0	nt	nt	nt	nt	nt
C[C@@H]1CCCCO[C@H](CN(C)Cc2ccncc2)[C@H](C)CN([C@@H](C)CO)C(=O)c2cc(NS(=O)(=O)c3cccs3)ccc2O1	17	12	0	nt	nt	nt	nt
C[C@@H]1CN([C@H](C)CO)C(=O)c2cc(NS(=O)(=O)c3ccc(F)cc3)ccc2O[C@@H](C)CCCCO[C@H]1CN(C)S(=O)(=O)c1ccc(F)cc1	nt	2	0	nt	nt	nt	nt
OC[C@H]1[C@@H](c2ccc(C#CC3(O)CCCC3)cc2)[C@@H]2CN(Cc3cccnc3)CCCCN12	114*	nt	-1	73	3	4	?
CC1C=NC(S(=O)(=O)N2CC[C@@H]3[C@H]2c2cc(-c4cccc(F)c4)ccc2N(C)[C@H]3CO)=N1 (stereo partly specified)	?	nt	-2	105*	77	5	3
C[C@@H]1CN([C@@H](C)CO)C(=O)c2cc(NC(=O)C3CCCCC3)ccc2O[C@@H](C)CCCCO[C@H]1CN(C)Cc1ccc(C(F)(F)F)cc1	?	nt	15	89	116*	26	7
Cc1ccc(NC(=O)CN(c2ccc(Cl)c(C(F)(F)F)c2)S(C)(=O)=O)cc1	nt	6	nt	nt	nt	nt	nt
C[C@@H]1CN([C@@H](C)CO)C(=O)c2cc(NC(=O)Nc3cccc4ccccc34)ccc2O[C@@H]1CN(C)Cc1ccc2c(c1)OCO2	14	0	-1	nt	nt	nt	nt
C[C@@H]1CN([C@@H](C)CO)S(=O)(=O)c2ccc(C3=CCCCC3)cc2O[C@H]1CN(C)CC1CCCC1	123*	0	0	102*	73	120*	106*
Cc1cc(N(CC(=O)Nc2ccc(F)c(Cl)c2)S(C)(=O)=O)ccc1Br	nt	0	nt	nt	nt	nt	nt
O=C(C1CCC1)N1CCCCN2[C@H](CO)[C@H](c3ccc(C#CC4(O)CCCC4)cc3)[C@@H]2C1	?	nt	0	99*	65	20	39*
Cc1onc(-c2ccccc2)c1C(=O)Nc1cccc(S(=O)(=O)N(C)C)c1	nt	1	nt	nt	nt	nt	nt
O=C(C1CCC1)N1CCCCN2[C@H](CO)[C@@H](c3ccc(-c4cccc(F)c4)cc3)[C@H]2C1	37	nt	nt	nt	nt	nt	nt
CN(C)CC(=O)N1[C@@H](C#N)[C@H](c2ccc(C#CC3CCCCC3)cc2)[C@@H]1CO	102*	nt	-3	98*	38	20	104*
CCc1cnc(N2[C@H](C#N)[C@@H](c3ccccc3)[C@@H]2CO)s1	36	nt	2	nt	nt	nt	nt
COc1ccc(NC(=O)Cc2c(OC)ccc3cc(Br)ccc23)c(OC)c1	nt	0	nt	nt	nt	nt	nt
C[C@@H]1CN([C@H](C)CO)C(=O)c2cc(NC(=O)Nc3ccccc3)ccc2O[C@@H](C)CCCCO[C@H]1CN(C)S(=O)(=O)c1ccccc1	32	0	0	nt	nt	nt	nt
C[C@H](NC(=O)C[C@H]1C[C@H]2c3cc(NC(=O)Nc4ccc(C(F)(F)F)cc4)ccc3O[C@H]2[C@@H](CO)O1)c1ccccc1	?	1	-1	77	41	8	-2
C[C@@H]1CN([C@H](C)CO)S(=O)(=O)c2ccc(C#Cc3ccccn3)cc2O[C@@H]1CN(C)Cc1cccc(F)c1	122*	-1	2	105*	86	25	70*
COc1ccc(-c2ccc3c(c2)[C@H]2[C@H](CCN2C(=O)c2cnccn2)[C@H](CO)N3)cc1	108*	nt	-1	105*	112*	-4	-19
SMILES	T cruzi growth-1	IDH1 R132H inh	KDM4C inh	T cruzi growth-2	T cruzi growth-3	3T3 cytotox	3T3 cytotox 2
C[C@H](CO)N1C[C@H](C)[C@@H](CN(C)S(=O)(=O)c2ccc(Cl)cc2)OCCCC[C@H](C)Oc2ccc(NS(=O)(=O)c3ccc(Cl)cc3)cc2C1=O	87	nt	-1	nt	nt	nt	nt
COc1ccc(C#Cc2ccc3c(c2)O[C@@H](CN(C)C(=O)NC2CCCCC2)[C@H](C)CN([C@H](C)CO)S3(=O)=O)cc1	?	4	-7	103*	99*	-13	13
Cc1ccc(S(=O)(=O)N(C)C[C@@H]2Oc3c(NC(=O)Nc4cccc5ccccc45)cccc3C(=O)N([C@@H](C)CO)C[C@H]2C)cc1	110*	0	1	-8	-14	-9	-9
COc1ccc(NC(=O)CN2CCN(S(=O)(=O)c3c(C)cc(C)cc3C)CC2)cc1	nt	0	nt	nt	nt	nt	nt
CC(C)CC#Cc1ccc([C@@H]2[C@@H](CO)N3CCCCN(S(=O)(=O)c4ccc(F)cc4)C[C@@H]23)cc1	105*	nt	-1	108*	72	-3	89*
CC(=O)c1ccc(NC(=O)CSc2nc(C)c(C)c(=O)[nH]2)cc1	nt	0	nt	nt	nt	nt	nt
COc1ccc(OC)c(NC(=O)CN2CCC(C(N)=O)(N3CCCCC3)CC2)c1	nt	0	nt	nt	nt	nt	nt
Cc1ccccc1NC(=O)Cn1cnc2sc(C)c(C)c2c1=O	nt	0	nt	nt	nt	nt	nt
COc1cc(C2C(C(=O)c3cccs3)C(=O)C(=O)N2Cc2ccco2)cc(OC)c1OC (stereo unspecified)	nt	1	nt	nt	nt	nt	nt
CCCCn1c2ccccc2c2nnc(SCC(=O)c3ccc(Cl)cc3)nc21	nt	2	nt	nt	nt	nt	nt

Screening results (PubChem)
